Experimental data collected from several papers.
Each line is one published result; the experiments were not run side by side.
JAK1 JH2: Tyrosine-protein kinase JAK1, JH2 (JAK1, Homo sapiens, UniProt P23458)
JAK1: Tyrosine-protein kinase JAK1 (JAK1, Homo sapiens, UniProt P23458)
JAK1 JH1: Tyrosine-protein kinase JAK1, JH1 (JAK1, Homo sapiens, UniProt P23458)

CS(=O)(=O)NCC[C@H](NC(=O)c1cncc2c1cnn2-c1ccc(F)cc1)c1ccnc(S(C)(=O)=O)c1 — remaining binding (JAK1 JH2; cell-free assay, competition with immobilised ligand; 1 µM): 100%
N[C@H]1CCN(c2nccc(-c3cnn4ncccc34)n2)C1 — remaining binding (JAK1; binding; 1 µM): 60%
CCCS(=O)(=O)Nc1ccc(F)c(C(=O)c2c[nH]c3ncc(-c4ccc(Cl)cc4)cc23)c1F — inhibition (JAK1; enzyme activity, inhibitor; 1 µM): < 20%
CNc1cc(Oc2cc(C(=O)Nc3cc(N4CCN(C)CC4)cc(C(F)(F)F)c3)ccc2C)ncn1 — inhibition (JAK1 JH2; target engagement in cells, inhibitor, chemoproteomics; Huh-7; 1 µM): -25.7%
O=C(Nc1cnn(-c2csc(C(=O)NC3COC3)c2)c1)Nc1c(F)cccc1Cl — remaining activity (JAK1; enzyme activity, inhibitor; 5 µM): 107%
CC(C)(C)c1nc(-c2cccc(NS(=O)(=O)c3c(F)cccc3F)c2F)c(-c2ccnc(N)n2)s1 — remaining activity (JAK1; enzyme activity, inhibitor, radiometric; 1 µM): 84%
c1cnn2ncc(-c3ccnc(N4CCC45COC5)n3)c2c1 — remaining signal (JAK1 JH1; cell-free assay; 1 µM): 95%
CN1CCN(c2cnc3c(C4CCN(C(=O)c5ccc(OC(F)(F)F)cc5N)CC4)ncnc3c2)CC1 — remaining binding (JAK1 JH1; cell-free assay, competition with immobilised ligand; 1 µM): 100%
Cc1ccc(NC(=O)c2ccc(C)c(C(F)(F)F)c2)cc1C#Cc1nn(C2CCC(O)CC2)c2ncnc(N)c12 (stereo not shown) — remaining signal (JAK1 JH1; cell-free assay; 10 µM): 3%
O=C1Nc2ccc(Cl)cc2C1=Cc1cc(Cl)c(O)c(Cl)c1 — remaining signal (JAK1; cell-free assay; 0.5 µM): 103%
Cc1cnn2ncc(-c3ccnc(N(C)C)n3)c2c1 — remaining binding (JAK1; binding; 1 µM): 51%
c1nc2c(Nc3ccc4c(c3)OCCO4)nc(Nc3ccc4c(c3)OCCO4)nc2[nH]1 — activity vs control (JAK1 JH1; enzyme activity, inhibitor; 10 µM): 52%
CN(c1nccc(-c2cnn3ncccc23)n1)C1CC1 — remaining binding (JAK1; binding; 1 µM): 100%
CS(=O)(=O)c1cc(C2(NC(=O)c3cncc4c3cnn4-c3ccc(F)cc3)CC2)ccn1 — remaining binding (JAK1 JH1; cell-free assay, competition with immobilised ligand; 1 µM): 96%
CN(CCCC(F)(F)F)c1nccc(-c2cnn3ncccc23)n1 — remaining binding (JAK1; binding; 1 µM): 100%
CN(C)C1CCN(CC#Cc2nn(C3CCCC3)c3nc(NCc4ccccc4)ncc23)C1 (stereo not shown) — inhibition (JAK1; enzyme activity, inhibitor, FRET; 0.1 µM): 2%
N#CCCc1ccc2c(c1)-c1[nH]c3ccc([N+](=O)[O-])cc3c1CC(=O)N2 — remaining signal (JAK1; cell-free assay; 0.5 µM): 91.9%
COc1cc(Cl)c(C(=O)N[C@@H](CN[C@H]2CC[C@@H](N)CC2)Cc2ccc(C#N)cc2)cc1-c1ccc(CN[C@H](C)c2ccc(C)cc2)o1 — remaining activity (JAK1 JH1; enzyme activity, inhibitor; 1 µM): 101%
COc1cc2ncnc(Nc3ccc(Oc4ccccc4)cc3C)c2cc1OC — inhibition (JAK1; enzyme activity, inhibitor; 1 µM): -5%
CC1=C(C#N)[C@@H](c2ccc3[nH]nc(C)c3c2)C(C#N)=C(c2ccc(Cl)cc2)N1 — remaining binding (JAK1 JH2; cell-free assay, competition with immobilised ligand; 1 µM): 38.2%
Nc1ncnc2occ(-c3ccc(NC(=O)Nc4cc(C(F)(F)F)ccc4F)cc3)c12 — remaining signal (JAK1 JH2; cell-free assay, inhibitor; 20 µM): 67%
Cc1cc(NC(=O)c2cccc3cc(-c4cccc5[nH]nc(N)c45)ccc23)ccc1F — activity vs control (JAK1 JH1; enzyme activity, inhibitor; 0.1 µM): 105%
O=C(CSc1nc2nccnc2c(=O)n1CCc1ccccc1)Nc1nccs1 — inhibition (JAK1; enzyme activity, inhibitor; 10 µM): 1%
CCOC(=O)c1cc2cc(-c3cc(C(=O)NCc4ccc(C(=O)O)cc4)nn3C)ccc2[nH]1 — remaining binding (JAK1 JH1; cell-free assay, competition with immobilised ligand; 0.1 µM): 100%
Cc1ccc(C(=O)Nc2ccc(CN3CCN(C)CC3)c(C(F)(F)F)c2)cc1C#Cc1cnc2cccnn12 — remaining activity (JAK1; enzyme activity, inhibitor; 23.5 nM): 86%
CC(=O)N1CCC(c2ccc(C(=O)NC(=N)N)cc2C(F)(F)F)CC1 — remaining binding (JAK1 JH2; cell-free assay, competition with immobilised ligand; 1 µM): 100%
Cc1cnc(NC2CCOCC2)nc1-n1cnc(C(=O)NC(CN)c2cc(F)cc(Cl)c2)c1 (stereo not shown) — remaining activity (JAK1 JH1; enzyme activity, inhibitor, radiometric; 1 µM): 93%
CN([C@@H]1CCc2c(CC(=O)O)c3cc(S(C)(=O)=O)ccc3n2C1)S(=O)(=O)c1ccc(F)cc1 — remaining binding (JAK1 JH2; cell-free assay, competition with immobilised ligand; 1 µM): 94%
COc1cc2ncnc(Nc3ccc(F)c(Cl)c3)c2cc1OCCCN1CCOCC1 — remaining signal (JAK1; cell-free assay; 0.5 µM): 102%
Cc1c[nH]c2nccc(Oc3c(F)cc(Nc4cc(Cl)nc(N)n4)cc3F)c12 — remaining binding (JAK1 JH1; cell-free assay, competition with immobilised ligand; 0.1 µM): 80%
Cc1sc(C(=O)NC2COC2)cc1-n1cc(NC(=O)Nc2c(F)cccc2Cl)cn1 — remaining activity (JAK1; enzyme activity, inhibitor; 10 µM): 72.2%
